Experimental data from ChEMBL document CHEMBL4043264, “Design, synthesis, X-ray studies, and biological evaluation of novel macrocyclic HIV-1 protease inhibitors involving the P1'-P2' ligands” (Bioorg Med Chem Lett, 2017).

Columns and labels:
[1] = tested on: Human immunodeficiency virus 1; experiment: Antiviral activity against HIV-1 harboring protease I50V mutant; assay type: functional
[2] = Ratio of IC50 for darunavir-resistant HIV1 harboring protease L10I/I15V/K20R/L24I/V32I/M36I/M46L/L63P/V82A/L89M mutant infected in human MT4 cells to IC50 for wild type HIV1 NL4-3 infected in human MT4 cells; assay type: functional
[3] = Inhibition of HIV-1 protease using fluorogenic substrate by fluorescence assay; design: species or system Human immunodeficiency virus 1
[4] = tested on: Human immunodeficiency virus 1; experiment: Antiviral activity against darunavir-resistant HIV1 harboring protease L10I/[…]K20R/L24I/V32I/M36I/M46L/L63P/V82A/L89M mutant infected in human MT4 cells assessed as reduction in p24 Gag protein production; assay type: functional, cell-based; conditions: Human immunodeficiency virus 1, MT4
In short: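 MT-4 cells (1×10^4) infected with 50 TCID₅₀ of wild-type HIV-1 NL4-3 or the DRV-resistant variant HIV-1 DRV^R P20 (protease L10I/I15V/K20R/L24I/V32I/M36I/M46L/L63P/V82A/L89M). Cells then cultured with various concentrations of each protease inhibitor. IC50 determined from p24 assay. Each assay run in triplicate. Values are means of three independent experiments, with fold-change relative to wild type.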

[5] = tested on: Human immunodeficiency virus 1; experiment: Antiviral activity against wild type HIV-1 NL4-3 infected in human MT4 cells assessed as reduction in p24 Gag protein production; assay type: functional, cell-based; conditions: Human immunodeficiency virus 1, NL4-3, MT4
[6] = tested on: Human immunodeficiency virus 1; experiment: Anti-viral activity against HIV-1 LAI infected in human MT2 cells assessed as reduction in p24 Gag protein production; assay type: functional, cell-based; conditions: Human immunodeficiency virus 1, M:B_Lai
[7] = Inhibition of wild-type HIV-1 protease; design: species or system Human immunodeficiency virus 1

SMILES | Ki [3] [nM] | IC50 [6] [nM] | other results
CC(C)CN(C[C@@H](O)[C@H](Cc1ccccc1)NC(=O)O[C@H]1CO[C@H]2OCC[C@H]21)S(=O)(=O)c1ccc(N)cc1 | – | – | IC50 [1]: 1.6 nM
Nc1ccc2c(c1)COCCCCCCCN(C[C@@H](O)[C@H](Cc1ccccc1)NC(=O)O[C@H]1CO[C@H]3OCC[C@H]31)S2(=O)=O | 0.014 | 2 | Ratio IC50 [2]: 13; IC50 [4]: 20 nM; IC50 [5]: 1.5 nM
COc1ccc2c(c1)OCCCCCOCCN(C[C@@H](O)[C@H](Cc1ccccc1)NC(=O)O[C@H]1CO[C@H]3OCC[C@H]31)S2(=O)=O | 4.21 | – | –
COc1ccc2c(c1)OCC/C=C/CN1C(=O)CC[C@@H]1CN(C[C@@H](O)[C@H](Cc1ccccc1)NC(=O)O[C@H]1CO[C@H]3OCC[C@H]31)S2(=O)=O | 0.47 | 176 | –
COc1ccc2c(c1)COC/C=C\CCCCCN(C[C@@H](O)[C@H](Cc1ccccc1)NC(=O)O[C@H]1CO[C@H]3OCC[C@H]31)S2(=O)=O | 0.64 | – | –
COc1ccc2c(c1)OCCCCCCN(S(C)(=O)=O)CCN(C[C@@H](O)[C@H](Cc1ccccc1)NC(=O)O[C@H]1CO[C@H]3OCC[C@H]31)S2(=O)=O | 13.3 | – | –
COc1ccc2c(c1)COCCCCCCCN(C[C@@H](O)[C@H](Cc1ccccc1)NC(=O)O[C@H]1CO[C@H]3OCC[C@H]31)S2(=O)=O | 0.062 | 5.3 | Ratio IC50 [2]: 67; IC50 [4]: 240 nM; IC50 [5]: 3.6 nM
COc1ccc2c(c1)COC/C=C\CCCCN(C[C@@H](O)[C@H](Cc1ccccc1)NC(=O)O[C@H]1CO[C@H]3OCC[C@H]31)S2(=O)=O | 0.029 | 54 | –
COc1ccc2c(c1)OCCCCCN1C(=O)CC[C@H]1CN(C[C@@H](O)[C@H](Cc1ccccc1)NC(=O)O[C@H]1CO[C@H]3OCC[C@H]31)S2(=O)=O | 27 | > 1000 | –
COc1ccc2c(c1)COCCCCCCCCN(C[C@@H](O)[C@H](Cc1ccccc1)NC(=O)O[C@H]1CO[C@H]3OCC[C@H]31)S2(=O)=O | 0.062 | 31 | –
COc1ccc2c(c1)OCCCCCN1C(=O)CC[C@@H]1CN(C[C@@H](O)[C@H](Cc1ccccc1)NC(=O)O[C@H]1CO[C@H]3OCC[C@H]31)S2(=O)=O | 0.46 | 122 | –
COc1ccc2c(c1)COC/C=C/CCCCN(C[C@@H](O)[C@H](Cc1ccccc1)NC(=O)O[C@H]1CO[C@H]3OCC[C@H]31)S2(=O)=O | 0.015 | 46 | –
COc1ccc2c(c1)OCCCCCN(S(C)(=O)=O)CCN(C[C@@H](O)[C@H](Cc1ccccc1)NC(=O)O[C@H]1CO[C@H]3OCC[C@H]31)S2(=O)=O | 33.3 | – | –
COc1ccc2c(c1)OCCCCCCOCCN(C[C@@H](O)[C@H](Cc1ccccc1)NC(=O)O[C@H]1CO[C@H]3OCC[C@H]31)S2(=O)=O | 9.85 | > 1000 | –
COc1ccc2c(c1)OCC/C=C\CN1C(=O)CC[C@@H]1CN(C[C@@H](O)[C@H](Cc1ccccc1)NC(=O)O[C@H]1CO[C@H]3OCC[C@H]31)S2(=O)=O | 13.2 | 22 | –
COc1ccc2c(c1)COC/C=C/CCCCCN(C[C@@H](O)[C@H](Cc1ccccc1)NC(=O)O[C@H]1CO[C@H]3OCC[C@H]31)S2(=O)=O | 0.55 | – | –
COc1ccc(S(=O)(=O)N(CC(C)C)C[C@@H](O)[C@H](Cc2ccccc2)NC(=O)O[C@H]2CO[C@H]3OCC[C@H]32)cc1 | – | – | Ki [7]: 0.014 nM; IC50 [1]: 1.2 nM
